High-throughput results (PubChem)
Compounds with a hit are over-represented: about 2.7% of the library has one in this group of screens.
pPAFAH FP inh: inhibitors of human plasma PAF acetylhydrolase (pPAFAH) | recombinant pPAFAH, FP-rhodamine probe fluorescence polarization | AID 463082 | inhibition, % at 3.39 µM | actives 1.5% (n = 330,000);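 active means inhibition above the mean inhibition across the screen plus 3 SD, cut at about 25% in these data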;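 further: inhibitors block binding of the rhodamine activity-based probe so polarization drops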
Target sequence (Q13093 whole entry, looked up): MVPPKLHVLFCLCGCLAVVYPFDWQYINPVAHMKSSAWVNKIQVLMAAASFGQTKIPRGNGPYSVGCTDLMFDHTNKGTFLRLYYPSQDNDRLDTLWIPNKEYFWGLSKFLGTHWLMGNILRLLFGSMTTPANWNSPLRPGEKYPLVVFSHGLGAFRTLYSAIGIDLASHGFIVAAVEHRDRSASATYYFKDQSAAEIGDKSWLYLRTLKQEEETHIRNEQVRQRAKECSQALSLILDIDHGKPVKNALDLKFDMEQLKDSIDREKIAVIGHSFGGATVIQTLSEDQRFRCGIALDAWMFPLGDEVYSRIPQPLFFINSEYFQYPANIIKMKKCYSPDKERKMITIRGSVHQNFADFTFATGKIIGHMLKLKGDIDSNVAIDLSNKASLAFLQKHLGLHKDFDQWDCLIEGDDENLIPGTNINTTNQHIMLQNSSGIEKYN
ARFGAP1 inh: inhibits rat ARF GTPase activating protein 1 | Q62848 | Arfgap1-stimulated ARF1 GTP hydrolysis, GDP FP detection | inhibition, % at 16.5 µM | actives 0.26% (n = 360,000) | AID 651572;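 active means inhibition above a per-plate limit, mean inhibition of low control wells plus 3 SD, cut at about 25% in these data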
Target sequence (Q62848 1-136 limits assumed): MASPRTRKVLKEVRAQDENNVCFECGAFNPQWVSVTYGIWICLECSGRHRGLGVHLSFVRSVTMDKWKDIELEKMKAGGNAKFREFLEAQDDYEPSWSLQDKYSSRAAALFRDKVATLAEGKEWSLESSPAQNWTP
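Assay system: Rat Arfgap1 GAP domain (His6, aa 1-136), purified enzyme | Buffer or medium: HEPES 25 mM pH 7.5, NaCl 150 mM, MgCl2, DTT | Schedule: GTP hydrolysis reaction 2 h at 25 °C | Signal: FP of antibody-bound GDP Alexa 633 tracer, ex 620/em 688 nm | Measure: Percent inhibition of Arfgap1-stimulated GTP hydrolysis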
PAFAH2 inh: PAFAH2 (human) inhibition | recombinant PAFAH2, FP-rhodamine activity probe, fluorescence polarization | inhibition, % at 3.39 µM | actives 0.99% (n = 340,000) | AID 492956;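 active means inhibition above the mean over all tested compounds plus 3 SD, cut at about 30% in these data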;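 further: inhibitors block probe labeling of enzyme so polarization drops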
ASAP1 GAP inh: inhibitors of human ASAP1 ArfGAP activity; inhibition, % at 16.5 µM; Q9ULH1; actives 0.19% (n = 360,000); ASAP1-stimulated ARF1 GTP hydrolysis, GDP FP detection; in the data active means inhibition above about 25%
PAFAH1B2 inh: inhibitors of human PAFAH1B2; recombinant PAFAH1B2, FP-rhodamine activity probe, fluorescence polarization; inhibition, % at 3.39 µM; actives 1.2% (n = 340,000); AID 492953;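 active means inhibition above the mean of all tested compounds plus 3 SD, cut at about 24% in these data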
PAFAH1B3 inh: PAFAH1B3 (human) inhibition | recombinant PAFAH1B3, FP-rhodamine probe, fluorescence polarization | Q15102 | actives 0.28% (n = 340,000) | inhibition, % at 3.39 µM;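 active means inhibition above the screen-wide average of all tested compounds plus 3 SD, cut at about 25% in these data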
Numbers stand for hits; 0 = inactive; - = no result given.

SMILES	pPAFAH FP inh	ARFGAP1 inh	PAFAH2 inh	ASAP1 GAP inh	PAFAH1B2 inh	PAFAH1B3 inh
CC(C#N)(NC(=O)CN1CCN(S(=O)(=O)c2cccc(F)c2)CC1)C1CC1 (stereo not given)	-	0	-	0	-	-
O=C(Oc1cc2oc(=O)cc(-c3ccccc3)c2cc1Cl)C1CCCCC1	0	0	0	0	47	0
COc1cccc(OC)c1C(=O)OCC(=O)NCC1CCCCC1	-	0	-	0	-	-
O=S(=O)(c1ccc(F)cc1)N1CCN(C(=S)NCCc2ccccc2)CC1	0	0	0	0	24.4	0
N#C/C(=C\c1ccc(OCc2ccc(C(=O)O)cc2)cc1)C(=O)NCc1ccccc1	0	0	0	0	0	0
COC(=O)c1ccc2nc(-c3ccco3)c(Cc3ccsc3)n2c1	-	0	-	0	-	-
COc1cc(/C=C/C(=O)OCC(=O)NC2CCCCCCC2)ccc1O	26.5	0	75.6	0	0	0
S=C(NCc1cccs1)NCC1CCCO1 (stereo not given)	-	0	0	0	0	0
Cc1cc(C)c(S(=O)(=O)/N=C2/C=C(Sc3ncn[nH]3)C(=O)c3ccccc32)cc1C	0	0	47	0	72	49
O=C(CN1CCN(S(=O)(=O)c2cccc(F)c2)CC1)Nc1ccnn1C1CCCC1	0	0	0	0	0	0
CCN(CC)C(=O)c1c[nH]c2ccc(S(=O)(=O)Nc3cc(C)cc(C)c3)cc2c1=O	28.7	0	0	0	0	0
O=S(=O)(c1ccc(Cl)cc1)N1CCC2(CC1)CO2	0	0	0	0	28	0
Cc1ccc(C(=O)CSC2=C(C#N)C(c3ccco3)CC(=O)N2)c(C)c1 (stereo not given)	28	0	0	0	0	0
CCOC(=O)c1ccc(NC(=O)OC[C@@H]2CSCCS(=O)(=O)N2)cc1	-	0	-	0	-	-
CCN(C[C@H]1N[C@@](CC)(C(=O)OC)[C@H]2C(=O)N(Cc3ccccc3)C(=O)[C@@H]12)C(=O)Nc1ccc(Cl)cc1	0	0	0	0	0	0
Cc1ccc(S(=O)(=O)N2[C@@H](CCO)OC[C@H]2C(C)C)cc1	-	0	-	0	-	-
O=C(Nc1ccc([N+](=O)[O-])cc1)c1ccccc1F	0	0	0	0	0	0
CC(=O)C1=C(C)NC(SCC(=O)c2ccc(Cl)cc2)=C(C#N)C1c1ccco1 (stereo not given)	0	0	0	0	0	0
CNc1ccccc(C(=O)/C=C/c2ccccc2OC)c1=O	28	0	0	0	0	0
Cc1ccsc1C(=O)N(C)C1CCS(=O)(=O)C1 (stereo not given)	0	0	0	0	0	0
O=C(O)c1ccc(Nc2nc(-c3ccccc3)cs2)cc1	0	0	0	0	25	0
COc1ccc(NC(=O)CN(C)C(=O)Cc2c(C)nc3ccccc3c2C)cc1	27	0	0	0	0	0
O=[N+]([O-])c1cc(Cl)cc(/C=N/NC(=S)Nc2ccc(S(=O)(=O)N3CCOCC3)cc2)c1O	52	0	42	0	37	0
CCOc1ccccc1NC(=O)Cn1c(=O)sc2ccccc21	0	0	0	0	0	0
O=C(c1ccccc1)N1CCC(CC2CC(c3cccc(Br)c3)=NO2)(C(=O)NCC2CCCCC2)CC1 (stereo not given)	26	-	0	-	0	0
SMILES	pPAFAH FP inh	ARFGAP1 inh	PAFAH2 inh	ASAP1 GAP inh	PAFAH1B2 inh	PAFAH1B3 inh
Cc1cccc(NCc2ccc(Br)cc2)n1	0	0	0	0	30	0
Cc1ccc(C(=O)OCC(=O)NC2CCCC(C)C2C)s1 (stereo not given)	-	0	-	0	-	-
COc1ccc(C(C#N)=C2C=CC(=NO)C=C2)cc1	0	0	0	0	0	0
Cc1ccc(C)c2[nH]c(=O)c(C(c3nnnn3C(C)(C)C)N3CC=C(c4ccc(F)cc4)CC3)cc12 (stereo not given)	-	0	0	0	0	0
CCN(CC)C(=O)[C@H]1C[C@H](CC(=O)NC(C)(C)C)C(=O)N2CCc3c([nH]c4cc(CCC(=O)N(C)C)ccc34)[C@]12C	0	0	0	0	0	0
O=S(=O)(c1ccc(Cl)cc1)N1CCC(c2nc3ccccc3[nH]2)CC1	0	0	0	0	27	0
Oc1ccc(Br)cc1/C=N/n1c(COc2ccccc2)n[nH]c1=S	-	0	0	0	27.6	0
O=C(Nc1ccccc1Sc1ccccc1)c1ccccc1F	31.1	0	0	0	0	0
Cc1ccc(S(=O)(=O)N(C)c2ccc(OC(C)C(=O)N3CCCC3)cc2)cc1C (stereo not given)	0	0	0	0	0	0
CC1(C(=O)NCc2ccccc2)CN(S(C)(=O)=O)CC(=O)N1Cc1ccco1 (stereo not given)	-	0	-	0	-	-
FC(F)(F)c1cccc(N2CCN(C(=S)NCC3CCCO3)CC2)c1 (stereo not given)	30	0	0	0	0	0
N=C1/C(=C\c2ccc(SCc3ccccc3)o2)C(=O)N=C2SC(CC(=O)N3CCOCC3)=NN12	30	0	0	0	0	0
CCSc1nnc(NC(=O)C2Cc3ccccc3CN2S(=O)(=O)CC)s1 (stereo not given)	0	0	0	0	0	0
Nc1ccc(N2CCN(C(=O)c3cccs3)CC2)cc1	32	0	0	0	0	0
N/C(=N\OC(=O)CCc1ccccc1)c1cccc(Br)c1	0	0	0	0	67	0
COc1cc(CN(C(=O)c2ccco2)C2CCS(=O)(=O)C2)cc(OC)c1OC (stereo not given)	0	0	0	0	0	0
CCCCNC(=O)c1onc(CSc2ccccc2)c1C(=O)NCCCC	0	0	0	0	0	0
Cc1cccc(NCc2cccc3ccccc23)n1	0	0	0	0	0	0
Cc1ccc(/C=C2/C(=N)N3N=C(CC(=O)N4CCCC4)SC3=NC2=O)cc1	25	0	0	0	0	0
Cc1cc(C(=O)OCC(=O)Nc2ccccc2C)c(C)o1	0	0	0	0	0	0
COc1ccc(N2CCN(C(=O)c3ccc(CSc4ccccc4)cc3)CC2)cc1	0	0	0	0	25.9	0
Cn1c2ccccc2c2cc(/C=N/NC(=O)c3cc(O)cc(O)c3)ccc21	30	0	0	0	25	0
CS(=O)(=O)N1CCN(c2ccccc2NC(=O)c2cc3ccccc3o2)CC1	0	0	0	0	0	0
CCOc1cc(-c2nn3cnnc3s2)cc(OCC)c1OCC	28	0	0	0	0	0
Cc1cc(C(=O)CSc2cccc[n+]2[O-])c(C)n1-c1ccccc1	0	0	0	0	0	0
COc1ccc(CCNC(=O)COC(=O)c2ccc(OC)cc2OC)cc1	-	0	0	0	0	0
O=C(O)c1ccccc1NC(c1ccccc1)c1ccc(Cl)cc1 (stereo not given)	0	0	0	0	41	0
Nc1nc2c(ncn2[C@@H]2O[C@H](C(=O)N[C@@H](Cc3ccccc3)C(=O)NCc3ccc4c(c3)OCO4)[C@@H](O)[C@H]2O)c(=O)[nH]1	-	0	-	0	-	-
CC(C)NC(=O)N(C)C[C@@H]1OCc2cn(nn2)CCCC(=O)N([C@H](C)CO)C[C@H]1C	-	0	-	0	-	-
Cc1nn(CCc2nn[nH]n2)c2nc(-c3ccc(C4CCCCC4)cc3)cc(C(F)(F)F)c12	27	0	0	0	0	0
